Experimental data taken from paper PMC10613910 (Heliyon, 2023).

What was measured:
[1] = Pharmacokinetics of oral talazoparib in wild-type and ABCB1/ABCG2; type: in vivo, mouse; settings: talazoparib 0.5 mg/kg p.o.; for Cmax: female, FVB, mouse, plasma, po, 0.5 mg/kg, mean (±SEM)
Procedure, shortened: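 Adult female FVB wild-type or Abcb1a/Abcb1b/Abcg2-deficient mice (12–20 weeks, 4–5 per group) given test compound 0.5 mg/kg by oral gavage; dosing solution 0.1 mg/mL in 10% dimethylacetamide/5% Solutol HS/85% PBS. Blood at 5, 15, 30 min and 1, 2, 4 h, submandibular then retro-orbital (isoflurane), terminal cardiac. Plasma methanol-precipitated, UHPLC-MS/MS with isotope-labelled IS; Cmax visual, AUC(0–4 h) log-linear trapezoidal.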

[2] = Influence of novobiocin pretreatment on talazoparib pharmacokinetics in mice; type: in vivo; settings: female, FVB, mouse, plasma, po, 0.5 mg/kg, mean (±SEM), N=5; for AUC: 0-4 h
Procedure, shortened: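 Female mice aged 12–20 weeks (wild-type FVB or ABCB1A/ABCB1B/ABCG2-null), fasted 2 h. Pretreatment (50 mg/kg in 5% dextrose) or vehicle given by oral gavage 30 min before test compound (0.1 mg/mL in 10% dimethylacetamide/5% Solutol HS/85% PBS). Blood sampled 5 min–4 h. Plasma assayed by UHPLC-MS/MS with isotope-labelled internal standard. Cmax read from the curve; AUC0–4h by log-linear trapezoidal rule.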

[3] = Stability of talazoparib in mouse plasma QC samples; type: physicochemical; settings: for Bench-top stability, mean deviation: ambient temperature (25 °C) for 6 h; for Bench-top stability, mean deviation / Auto-sampler stability, mean deviation / Re-injection stability, mean deviation: N=3; for Auto-sampler stability, mean deviation: auto-sampler at 4 °C for 24 h; for Re-injection stability, mean deviation: reanalyzed after 24 h in auto-sampler at 4 °C
Procedure, shortened: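 Spiked mouse plasma QC at low (1.5 ng/mL) and high (80 ng/mL) levels. Conditions: bench-top at ambient temperature 6 h; extracts held in autosampler at 4 °C 24 h; processed samples re-injected after 24 h at 4 °C; three cycles of −80 °C storage for 12 h with room-temperature thaw. Quantified by UHPLC-MS/MS with isotope-labelled IS; acceptable within 85–115% of nominal.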

[4] = clinical studies, oral; cited from earlier work
[5] = system: ABCG2; settings: mice with a deficiency of only ABCG2; cited from earlier work
[6] = system: MDCKII cells overexpressing ABCG2; settings: cited from earlier work
[7] = ABCB1/ABCG2(−/−) mice, novobiocin 50 mg/kg p.o. 30 min before talazoparib 0.5 mg/kg p.o.
[8] = wild-type mice, novobiocin 50 mg/kg p.o. 30 min before talazoparib 0.5 mg/kg p.o.

increase in AUC with deficiency of ABCB1 and ABCG2 ([1]; ABCB1/ABCG2(−/−) vs wild-type mice): ~1.3 fold
Cmax ([1]; ABCB1/ABCG2(−/−) mice, N=4): 350 ng/mL
Cmax ([1]; wild-type FVB mice, N=5): 360 ng/mL
AUC [2, 7]: 890 ng·h/mL
AUC [2, 8]: 615 ng·h/mL
Cmax ([2]; ABCB1/ABCG2(−/−) mice, co-treatment none (vehicle), talazoparib 0.5 mg/kg p.o.): 352 ng/mL
Cmax [2, 7]: 449 ng/mL
Cmax ([2]; wild-type mice, co-treatment none (vehicle), talazoparib 0.5 mg/kg p.o.): 472 ng/mL
Cmax [2, 8]: 414 ng/mL
time stable in mouse plasma samples at room temperature ([3]; bench-top, room temperature, mouse plasma): at least 6 h
auto-sampler and reinjection stability time ([3]; extracted samples at 4 °C in auto-sampler): at least 24 h
stability after repeated freeze and thaw cycles ([3]; mouse plasma samples, three freeze-thaw cycles): remained stable
Bench-top stability, mean deviation ([3]; nominal 1.5 ng/mL, mouse plasma): 2.15%
Auto-sampler stability, mean deviation ([3]; nominal 1.5 ng/mL): −4.34%
Re-injection stability, mean deviation ([3]; nominal 1.5 ng/mL): 0.64%
Bench-top stability, mean deviation ([3]; nominal 80 ng/mL, mouse plasma): −8.09%
Auto-sampler stability, mean deviation ([3]; nominal 80 ng/mL): −5.14%
Re-injection stability, mean deviation ([3]; nominal 80 ng/mL): 0.62%
Structure (SMILES): Cn1ncnc1[C@H]1c2n[nH]c(=O)c3cc(F)cc(c23)N[C@@H]1c1ccc(F)cc1 [Talazoparib]
terminal half-life [4]: ~50 h
levels of talazoparib in plasma [5]: unaltered
levels of talazoparib in cells [6]: unaltered
